According to PMC3152797 (Cancer chemotherapy and pharmacology, 2009):
pIC50: −log10 of the molar value. Like-named read-outs stand apart in the source and are kept apart here.

Legend:
[1] = system: HEL cells; assay: Drug-drug effect on cell survival / cell death; type: cell-based, human; settings: for Cell death: 48 h
[2] = system: P-STAT3; assay: Down-regulation of P-STAT3; type: cell-based; settings: Homo sapiens, HEL, read-out: IC50 for P-STAT3 down-regulation
[3] = system: HSC70 (HSPA8); assay: HSC70; type: cell-based, human; settings: HEL cells, Fig. 1b
In short: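 HEL human erythroleukemia cells were washed and resuspended in serum-free RPMI 1640 (1.2 × 10⁷ cells/200 μl). They were electroporated at 250 V and 250 μF (2-mm gap) with 200 nM HSPA1A/B siRNA, a two-mismatch control, or media only. Test compounds were added for the last 6 h of a 48-h incubation. Read-out was western blot with ECL detection, normalized to actin, at least triplicate.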

[4] = background statement, no reference given; cited from earlier work

Question: With “control-siRNA: version of HSPA1 siRNA with two mismatches, 5′-CGACCGAGACAAGCGCAAG-3′, used as control (chemistry not given here)” as the molecule, how does the “Effect on cell survival” value ([1]; HEL cells) read?
Answer: Its value is “no effect”.

Question: Which results are given for `CO[C@H]1/C=C\C=C(/C)C(=O)NC2=CC(=O)C(NCCN(C)C)=C(C[C@@H](C)C[C@H](OC)[C@H](O)[C@@H](C)/C=C(\C)[C@@H]1OC(N)=O)C2=O` [17-DMAG, 17-(dimethyl-aminoethylamino)-17-demethoxygeldanamycin]?
Answer: pIC50 ([2]; 6 h): 6.35; pIC50 [2]: 6.80; Cell death ([1]; 50% of the IC50, with HSP70 siRNA added): 50%; Cell death ([1]; 50% of the IC50, without siRNA): ~ 10%; Effect on HSC70 (HSPA8) expression [3]: affected by neither

Question: Which Solubility [4] does the source give for `C=CCNC1=C2C[C@@H](C)C[C@H](OC)[C@H](O)[C@@H](C)/C=C(\C)[C@H](OC(N)=O)[C@@H](OC)/C=C\C=C(/C)C(=O)NC(=CC1=O)C2=O` [17-AAG, 17-allylamino-17-demethoxygeldanamycin] here?
Answer: Its Solubility is “poor solubility”.
